Experimental data from ChEMBL document CHEMBL4312018, “Novel benzimidazole phosphonates as potential inhibitors of protein prenylation” (Bioorg Med Chem Lett, 2019).
Calls of active or inactive are those of the source.

Columns and labels:
[1] = molecular target: T1, Farnesyl pyrophosphate synthase (Homo sapiens, UniProt P14324); experiment: Inhibition of FDPS (unknown origin) using [14C] IPP and GPP as substrate preincubated for 10 mins followed by substrate addition and measured after 30 min by liquid scintillation counting method
T1 sequence (P14324 whole entry): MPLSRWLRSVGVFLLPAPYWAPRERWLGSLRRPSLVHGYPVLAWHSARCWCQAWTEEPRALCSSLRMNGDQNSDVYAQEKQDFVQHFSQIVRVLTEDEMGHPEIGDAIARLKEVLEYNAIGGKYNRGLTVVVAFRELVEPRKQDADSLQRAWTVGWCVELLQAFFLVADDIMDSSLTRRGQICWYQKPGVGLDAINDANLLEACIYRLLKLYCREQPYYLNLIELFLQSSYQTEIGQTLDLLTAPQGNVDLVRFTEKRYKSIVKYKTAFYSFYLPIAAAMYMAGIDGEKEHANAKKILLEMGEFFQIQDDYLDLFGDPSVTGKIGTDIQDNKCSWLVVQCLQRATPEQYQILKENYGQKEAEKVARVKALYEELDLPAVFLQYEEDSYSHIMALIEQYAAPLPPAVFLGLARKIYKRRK

[2] = molecular target: T2, Geranylgeranyl pyrophosphate synthase (Homo sapiens, UniProt O95749); experiment: Inhibition of GGDPS (unknown origin) using [14C] IPP and FPP as substrate preincubated for 10 mins followed by substrate addition and measured after 30 min by liquid scintillation counting method
T2 sequence (O95749 whole entry): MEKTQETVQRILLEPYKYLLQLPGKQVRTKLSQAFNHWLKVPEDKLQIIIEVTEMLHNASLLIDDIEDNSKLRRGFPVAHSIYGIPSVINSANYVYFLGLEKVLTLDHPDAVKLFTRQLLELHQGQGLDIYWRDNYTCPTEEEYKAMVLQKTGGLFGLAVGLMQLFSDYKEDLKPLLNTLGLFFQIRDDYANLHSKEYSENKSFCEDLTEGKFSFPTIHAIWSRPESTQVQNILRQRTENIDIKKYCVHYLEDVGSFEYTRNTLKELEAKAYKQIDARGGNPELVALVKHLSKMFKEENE

[3] = molecular target: geranylgeranyltransferase type-I (Rattus norvegicus, UniProt P53610+Q04631); experiment: Inhibition of recombinant rat GGtase-1 expressed in Escherichia coli using dansyl-GCVLL as substrate after 1.5 hrs by spectrofluorimetric analysis
[4] = molecular target: T3, Geranylgeranyl transferase type-2 (Rattus norvegicus, UniProt Q08602+Q08603); experiment: Inhibition of recombinant rat RabGGTase expressed in Escherichia coli using Rab7 as substrate and [3H]geranylgeranyl pyrophosphate after 20 mins by liquid scintillation analysis
T3 sequence (Q08603 whole entry): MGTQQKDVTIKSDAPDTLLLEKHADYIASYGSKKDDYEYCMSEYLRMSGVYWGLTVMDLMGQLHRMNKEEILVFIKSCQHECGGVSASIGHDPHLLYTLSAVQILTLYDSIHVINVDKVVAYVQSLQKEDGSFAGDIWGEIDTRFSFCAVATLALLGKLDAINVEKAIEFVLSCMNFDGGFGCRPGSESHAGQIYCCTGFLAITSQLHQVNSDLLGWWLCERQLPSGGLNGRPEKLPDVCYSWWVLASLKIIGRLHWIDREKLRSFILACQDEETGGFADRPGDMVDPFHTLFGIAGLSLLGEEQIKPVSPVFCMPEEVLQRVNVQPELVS
T3 sequence (Q08602 whole entry): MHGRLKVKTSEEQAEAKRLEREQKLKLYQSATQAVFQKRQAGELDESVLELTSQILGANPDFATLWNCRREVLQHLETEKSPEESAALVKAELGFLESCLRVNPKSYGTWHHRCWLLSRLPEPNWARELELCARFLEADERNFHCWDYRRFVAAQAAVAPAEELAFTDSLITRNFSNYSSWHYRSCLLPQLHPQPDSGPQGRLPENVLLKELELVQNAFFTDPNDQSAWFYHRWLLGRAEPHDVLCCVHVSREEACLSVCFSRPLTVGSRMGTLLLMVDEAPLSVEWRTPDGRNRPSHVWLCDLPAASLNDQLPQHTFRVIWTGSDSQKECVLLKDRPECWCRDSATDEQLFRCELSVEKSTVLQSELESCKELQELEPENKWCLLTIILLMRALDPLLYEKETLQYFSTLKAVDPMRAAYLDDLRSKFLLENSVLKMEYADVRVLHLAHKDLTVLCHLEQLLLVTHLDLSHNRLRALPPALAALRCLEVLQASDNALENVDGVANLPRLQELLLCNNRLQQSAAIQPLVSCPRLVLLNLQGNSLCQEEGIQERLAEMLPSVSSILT

[5] = molecular target: T4, Geranylgeranyl transferase type-2 (Homo sapiens) (UniProt P53611+Q92696); experiment: Inhibition of GGtase-2 in human cells assessed as minimum effective dose required for increase in intracellular lambda chain level after 48 hrs by ELISA; format: cell-based
Procedure, shortened: (§1)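 The lowest effective concentration in RPMI-8226 cells after 48 h requires both criteria below: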

[6] = molecular target: T5, Farnesyl pyrophosphate synthase (Homo sapiens) (UniProt P14324)
T5 sequence (whole entry): T1 sequence (P14324 whole entry)

[7] = molecular target: T5, Farnesyl pyrophosphate synthase (Homo sapiens); remark: listed apart in the source
[8] = molecular target: Protein farnesyltransferase (Rattus norvegicus, UniProt Q02293+Q04631); experiment: Inhibition of recombinant rat FTase expressed in Escherichia coli using dansyl-GCVLS as substrate after 1.5 hrs by spectrofluorimetric analysis
[9] = molecular target: T4, Geranylgeranyl transferase type-2 (Homo sapiens); experiment: Inhibition of GGtase-2 in human cells assessed as minimum effective dose causing => 20% decrease in Rab6 level after 48 hrs by immunoblot analysis; format: cell-based; procedure, shortened: as §1
[10] = molecular target: T6, Geranylgeranyl transferase type I (Homo sapiens) (UniProt P49354+P53609); experiment: Inhibition of GGtase-1 in human RPMI8226 cells assessed as disruption of Rap1a geranylgeranylation after 48 hrs immunoblot analysis; format: cell-based
[11] = molecular target: T5, Farnesyl pyrophosphate synthase (Homo sapiens); experiment: Inhibition of FDPS in human RPMI8226 cells assessed as increase in intracellular lambda chain level at =< 1mM after 48 hrs by ELISA; format: cell-based
Procedure, shortened: (§2)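 RPMI-8226 cells were exposed for 48 h, and intracellular lambda light chain was measured by ELISA as percent of untreated control. The lowest effective concentration also requires unmodified Rap1a to be visible on whole-cell-lysate immunoblot with an unmodified-specific antibody. The ELISA rise must be statistically significant.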

[12] = molecular target: T5, Farnesyl pyrophosphate synthase (Homo sapiens); experiment: Inhibition of FDPS in human RPMI8226 cells assessed as unmodified Rap1a level at =< 1 mM after 48 hrs by immunoblot analysis; format: cell-based
Procedure, shortened: (§3)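 RPMI-8226 cells were exposed for 48 h. The lowest effective concentration counts only when two read-outs agree. Unmodified Rap1a must be visible on immunoblot of whole-cell lysate, using an antibody that detects only unmodified protein.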

[13] = molecular target: T4, Geranylgeranyl transferase type-2 (Homo sapiens); experiment: Inhibition of GGtase-2 in human RPMI8226 cells assessed as increase in intracellular lambda chain at =< 1 mM level after 48 hrs by ELISA; format: cell-based
Procedure, shortened: (§4)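 RPMI-8226 cells were incubated 48 h with the compound or medium alone. Intracellular lambda light chain was quantified by ELISA and expressed as percent of untreated control (mean ± SD, n=3). Significance versus control was judged by t-test, p<0.05.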

[14] = molecular target: T7, Protein farnesyltransferase (Homo sapiens) (UniProt P49354+P49356); experiment: Inhibition of FTase in human RPMI8226 cells assessed as disruption of H-ras farnesylation after 48 hrs by immunoblot analysis; format: cell-based
[15] = molecular target: T4, Geranylgeranyl transferase type-2 (Homo sapiens); experiment: Inhibition of GGtase-2 in human RPMI8226 cells assessed as decrease in Rab6 level at =< 1 mM after 48 hrs by immunoblot analysis relative to control; format: cell-based
Procedure, shortened: (§5)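 After 48 h treatment, RPMI-8226 cells were extracted with Triton X-114 to give a detergent (membrane) fraction, which was immunoblotted for Rab6. Rab6 band density was normalized to calnexin and expressed relative to untreated cells. Blots are representative of three independent studies.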

[16] = molecular target: T7, Protein farnesyltransferase (Homo sapiens); experiment: Inhibition of FTase in human RPMI8226 cells assessed as disruption of H-ras farnesylation at 1 to 5 mM incubated for 48 hrs by immunoblot analysis; format: cell-based
[17] = molecular target: T4, Geranylgeranyl transferase type-2 (Homo sapiens); experiment: Inhibition of GGTase-2 in human RPMI8226 cells assessed as ratio of calnexin to Rab6 level at 1 mM after 48 hrs by immunoblot analysis relative to control; format: cell-based; procedure, shortened: as §5
[18] = molecular target: T4, Geranylgeranyl transferase type-2 (Homo sapiens); experiment: Inhibition of GGTase-2 in human RPMI8226 cells assessed as ratio of calnexin to Rab6 level at 5 mM after 48 hrs by immunoblot analysis relative to control; format: cell-based; procedure, shortened: as §5
[19] = molecular target: T4, Geranylgeranyl transferase type-2 (Homo sapiens); experiment: Inhibition of GGtase-2 in human RPMI8226 cells assessed as increase in intracellular lambda light chain level at 1 to 5 mM incubated for 48 hrs […]; format: cell-based; procedure, shortened: as §4
[20] = molecular target: T6, Geranylgeranyl transferase type I (Homo sapiens); experiment: Inhibition of GGtase-1 in human RPMI8226 cells assessed as disruption of Rap1a geranylgeranylation at 1 to 5 mM incubated for 48 hrs by immunoblot analysis; format: cell-based
[21] = molecular target: T4, Geranylgeranyl transferase type-2 (Homo sapiens); experiment: Inhibition of GGTase-2 in human RPMI8226 cells assessed as ratio of calnexin to Rab6 level at […] after 48 hrs by immunoblot analysis relative to control; format: cell-based
[22] = molecular target: T4, Geranylgeranyl transferase type-2 (Homo sapiens); experiment: Inhibition of GGtase-2 in human cells assessed as decrease in Rab6 level at =< 5 mM after 48 hrs by immunoblot analysis relative to control; format: cell-based; procedure, shortened: as §5
[23] = molecular target: T5, Farnesyl pyrophosphate synthase (Homo sapiens); experiment: Inhibition of FDPS in human RPMI8226 cells assessed as unmodified Rap1a level at =< 5 mM after 48 hrs by immunoblot analysis; format: cell-based; procedure, shortened: as §3
[24] = molecular target: T5, Farnesyl pyrophosphate synthase (Homo sapiens); experiment: Inhibition of FDPS in human RPMI8226 cells assessed as increase in intracellular lambda chain level at =< 5 mM after 48 hrs by ELISA; format: cell-based; procedure, shortened: as §2
[25] = molecular target: T4, Geranylgeranyl transferase type-2 (Homo sapiens); experiment: Inhibition of GGtase-2 in human cells assessed as increase in intracellular lambda chain at =< 5 mM level after 48 hrs by ELISA; format: cell-based; procedure, shortened: as §4

| IC50 [1] | IC50 [2] | IC50 [3] | IC50 [4] | LED [5] | LED [6] | LED [7] | IC50 [8] | LED [9] | Structure (SMILES) | further results |
| --- | --- | --- | --- | --- | --- | --- | --- | --- | --- | --- |
| > 100 µM | > 100 µM | > 1000 µM | 810 µM | 5 mM | 5 mM | 5 mM | > 1000 µM | 5 mM | CC(Cn1cnc2ccccc21)(C(=O)O)P(=O)(O)O (centres undefined) | – |
| 1 µM | > 100 µM | > 1000 µM | > 1000 µM | – | – | – | > 1000 µM | – | CC(Cn1cnc2ccccc21)(P(=O)(O)O)P(=O)(O)O | inhibition [10]: inactive; inhibition [11]: inactive; inhibition [12]: inactive; inhibition [13]: inactive; inhibition [14]: inactive; inhibition [15]: inactive |
| > 100 µM | > 100 µM | > 1000 µM | 198 µM | 1 mM | 1 mM | 1 mM | 125 µM | 1 mM | O=C(O)C(Cn1cnc2ccccc21)P(=O)(O)O (centres undefined) | inhibition [16]: inactive; fold change (FC) [17]: 0.6; fold change (FC) [18]: 0.3; inhibition [19]: Active; inhibition [20]: inactive; FC [21]: 0.4 |
| > 100 µM | > 100 µM | 145 µM | > 1000 µM | – | – | – | 450 µM | – | O=C(O)C(Cn1cnc2cc(F)c(F)cc21)P(=O)(O)O (centres undefined) | inhibition [22]: inactive; inhibition [23]: inactive; inhibition [24]: inactive; inhibition [25]: inactive |
